From ChEMBL document CHEMBL1123959, “Orally active hydroxamic acid inhibitors of leukotriene biosynthesis” (J Med Chem, 1988)

Key:
[1] = molecular target: T1, Polyunsaturated fatty acid 5-lipoxygenase (Rattus norvegicus, UniProt P12527); assay: In vitro inhibition of 5-lipoxygenase in RBL-1 cells; assay type: cell-based
T1 sequence (P12527 whole entry): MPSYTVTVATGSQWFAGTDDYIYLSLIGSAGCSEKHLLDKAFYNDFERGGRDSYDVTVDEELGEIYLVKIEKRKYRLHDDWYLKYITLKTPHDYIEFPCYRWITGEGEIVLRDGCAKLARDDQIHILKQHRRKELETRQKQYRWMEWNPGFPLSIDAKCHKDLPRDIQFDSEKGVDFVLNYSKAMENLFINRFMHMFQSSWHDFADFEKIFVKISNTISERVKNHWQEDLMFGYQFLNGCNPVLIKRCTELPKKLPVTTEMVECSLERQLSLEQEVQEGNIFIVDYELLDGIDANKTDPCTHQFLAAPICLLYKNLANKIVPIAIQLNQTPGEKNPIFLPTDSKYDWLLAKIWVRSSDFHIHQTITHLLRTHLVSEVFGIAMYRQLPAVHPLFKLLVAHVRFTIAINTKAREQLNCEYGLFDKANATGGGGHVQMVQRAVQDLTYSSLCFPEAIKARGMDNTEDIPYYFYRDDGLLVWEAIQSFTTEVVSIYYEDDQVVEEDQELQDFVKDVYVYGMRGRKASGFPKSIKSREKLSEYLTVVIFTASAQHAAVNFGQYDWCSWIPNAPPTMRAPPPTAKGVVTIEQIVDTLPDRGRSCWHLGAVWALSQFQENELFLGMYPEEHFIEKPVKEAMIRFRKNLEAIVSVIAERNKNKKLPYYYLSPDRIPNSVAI
Summary of the method: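 The enzyme was 5-lipoxygenase in the 2000g supernatant of RBL-1 cell homogenate. IC50 is reported with 95% confidence limits.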

Rattus norvegicus [2] = species on record: Rattus norvegicus; assay: Effective dosage to inhibit leukotriene biosynthesis in rat peritoneal anaphylaxis model; assay type: functional
Summary of the method: (§1)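 Rats were primed ip with rabbit antibody to bovine serum albumin and challenged ip with BSA 3 h later. Inhibitors were given orally by gavage 1 h before challenge. Rats were killed 15 min after challenge, and peritoneal fluid leukotrienes were measured by radioimmunoassay. ED50 is given with 95% confidence limits. Percent inhibition at a fixed dose is the mean ± SEM (n = 8).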

Rattus norvegicus [3] = assay: Plasma concentration after 1 hr of peroral administration at 100 mg/kg was determined in rats; assay type: functional, organism-based; set-up: dose 100 mg/kg
Summary of the method: (§2)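 Rats received 100 mg/kg orally by gavage. Blood was drawn from a lateral tail vein at the set times, and plasma was separated by centrifugation. Proteins were precipitated with methanol, and compound was quantified by HPLC with UV detection at its absorbance maximum. Values are the average of two determinations ± range.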

Rattus norvegicus [4] = assay: Plasma concentration after 3h of peroral administration at 100 mg/kg was determined in rats; assay type: functional, organism-based; set-up: dose 100 mg/kg; summary of the method: as §2
Rattus norvegicus [5] = assay: Plasma concentration after 6 hr of peroral administration at 100 mg/kg was determined in rats; assay type: functional, organism-based; set-up: dose 100 mg/kg; summary of the method: as §2
Rattus norvegicus [6] = assay: Percentage inhibition of leukotriene biosynthesis in rat peritoneal anaphylaxis model at 100 mg/kg; assay type: functional; summary of the method: as §1

`CCCCOc1ccc(C(C)N(O)C(C)=O)cc1` (stereo not drawn) was tested. Which IC50 [1] did it give?
The IC50 was 0.79 µM.

What about the ED50 (Rattus norvegicus [2]) of the same compound?
The ED50 was 17 mg/kg.

And the Plasma concentration (Rattus norvegicus [3])?
Its Plasma concentration is 92 µM.

And the Plasma concentration (Rattus norvegicus [4])?
Its Plasma concentration is 71 µM.

What about the Plasma concentration (Rattus norvegicus [5]) of the same compound?
Its Plasma concentration is 13 µM.

`CC(=O)N(O)C(C)c1ccc(CC(C)C)cc1` (stereo not drawn) was tested. Which IC50 [1] did it give?
The IC50 was 0.42 µM.

And the ED50 (Rattus norvegicus [2])?
Its ED50 is 24 mg/kg.

What about the Plasma concentration (Rattus norvegicus [3]) of the same compound?
The Plasma concentration was 21 µM.

And the Plasma concentration (Rattus norvegicus [4])?
The Plasma concentration was 10 µM.

And the Plasma concentration (Rattus norvegicus [5])?
Its Plasma concentration is 5 µM.

How did the IC50 [1] turn out when `CCCCOc1ccc(C(C)C(=O)N(C)O)cc1` (stereo not drawn) was run?
Its IC50 is 0.78 µM.

What about the inhibition in vivo at 100 mg/kg (Rattus norvegicus [6]) of the same compound?
Its inhibition in vivo at 100 mg/kg is 62%.

And the Plasma concentration (Rattus norvegicus [3])?
The Plasma concentration was 58 µM.

And the Plasma concentration (Rattus norvegicus [4])?
The Plasma concentration was 7.3 µM.

And the Plasma concentration (Rattus norvegicus [5])?
Its Plasma concentration is 3.2 µM.

Which IC50 [1] does the source give for `CC(C)Cc1ccc(C(C)C(=O)N(C)O)cc1` (stereo not drawn) here?
Its IC50 is 0.29 µM.

What about the inhibition in vivo at 100 mg/kg (Rattus norvegicus [6]) of the same compound?
The inhibition in vivo at 100 mg/kg was 65%.

What about the Plasma concentration (Rattus norvegicus [3]) of the same compound?
Its Plasma concentration is less than 9 µM.

What about the Plasma concentration (Rattus norvegicus [4]) of the same compound?
Its Plasma concentration is less than 9 µM.

And the Plasma concentration (Rattus norvegicus [5])?
Its Plasma concentration is less than 9 µM.

What does the source list for `CC(C(=O)N(C)O)c1ccc(OCc2ccccc2)cc1` (stereo not drawn)?
ED50 (Rattus norvegicus [2]): 40 mg/kg; Plasma concentration (Rattus norvegicus [3]): 8 µM; Plasma concentration (Rattus norvegicus [4]): 5.8 µM; Plasma concentration (Rattus norvegicus [5]): 3.8 µM

With `CC(C(=O)N(C)O)c1ccc2ccccc2c1` (stereo not drawn) as the compound, how does the IC50 [1] read?
The IC50 was 0.59 µM.

What about the Plasma concentration (Rattus norvegicus [3]) of the same compound?
Its Plasma concentration is 37 µM.

What about the Plasma concentration (Rattus norvegicus [4]) of the same compound?
The Plasma concentration was 13 µM.

And the Plasma concentration (Rattus norvegicus [5])?
Its Plasma concentration is 1.4 µM.

Which results are given for `CC(=O)N(O)C(C)c1ccc2ccccc2c1` (stereo not drawn)?
IC50 [1]: 0.54 µM; ED50 (Rattus norvegicus [2]): 19 mg/kg; Plasma concentration (Rattus norvegicus [3]): 91 µM; Plasma concentration (Rattus norvegicus [4]): 26 µM; Plasma concentration (Rattus norvegicus [5]): 33 µM

For `CC(=O)N(O)C(C)c1ccc(OCc2ccccc2)cc1` (stereo not drawn), which IC50 [1] is on record?
The IC50 was 0.37 µM.

And the ED50 (Rattus norvegicus [2])?
The ED50 was 8 mg/kg.

And the Plasma concentration (Rattus norvegicus [3])?
Its Plasma concentration is 110 µM.

And the Plasma concentration (Rattus norvegicus [4])?
The Plasma concentration was 140 µM.

And the Plasma concentration (Rattus norvegicus [5])?
The Plasma concentration was 95 µM.
